Data set [1] can be described thus: Aqueous solubility of the compound. The following applies: buffer.
A further data set deals with SJRH30. Briefly: Antiproliferative activity against human SJRH30 assessed as cell growth inhibition after 48 hrs by SRB assay. The format is functional. The gist of the method: (§1)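 HCC1937, HCC70 and SJCRH30 cells in RPMI-1640 with 10% FBS and 50 μg/mL gentamicin, 37 °C, 5% CO2, used within 4 months of thaw. Plated cells adhered overnight before 48 h compound exposure (DMSO 0.5% v/v final). Read-out was SRB, with GI50 by nonlinear regression from 3 or 4 experiments ±SEM.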
(In general: In SRB staining, fixed cells bind dye roughly in proportion to their protein.)

The next data set has as its system HCC70. Briefly: Antiproliferative activity against human HCC70 assessed as cell growth inhibition after 48 hrs by SRB assay. The settings on record: for CC50: read-out: LC50 (the source's name). The format is functional. In short, it runs like this:
as §1

A further data set deals with A673. Briefly: Antiproliferative activity against human A673 assessed as cell growth inhibition after 48 hrs by SRB assay. The format is functional. The settings on record: for CC50: read-out: LC50 (the source's name). In short, it runs like this:
(§2)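 A-673 and HCC1806 cells in RPMI-1640 with 5% FBS, 37 °C, 5% CO2, used within 4 months of thaw. Cells were plated and left overnight, then exposed to compounds in DMSO (0.5% v/v final) for 48 h. SRB staining followed, with GI50 fitted by nonlinear regression, as the mean of 3 or 4 experiments ±SEM.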

In a further data set the test system is MDA-MB-231. Briefly: Antiproliferative activity against human MDA-MB-231 assessed as cell growth inhibition after 48 hrs by SRB assay. The class given is functional. The settings on record: for CC50: read-out: LC50 (the source's name). The gist of the method:
(§3)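 MDA-MB-231 and MDA-MB-453 cells in modified IMEM with 5% FBS and 30 μg/mL gentamicin, 37 °C, 5% CO2, used within 4 months of thaw. After overnight adherence, cells had 48 h compound treatment (DMSO 0.5% v/v final). Growth was read by SRB assay, with GI50 from nonlinear regression as the mean of 3 or 4 experiments ±SEM.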

A further data set deals with MDA-MB-453. Briefly: Antiproliferative activity against human MDA-MB-453 assessed as cell growth inhibition after 48 hrs by SRB assay. The class given is functional. In short, it runs like this: as §3
The next data set relates to HCC1806. Briefly: Antiproliferative activity against human HCC1806 assessed as cell growth inhibition after 48 hrs by SRB assay. The format is functional. The following applies: for CC50: read-out: LC50 (the source's name). The gist of the method: as §2
The subject of another data set is HCC1937. Briefly: Antiproliferative activity against human HCC1937 assessed as cell growth inhibition after 48 hrs by SRB assay. The class given is functional. In short, it runs like this:
as §1

Data set [2] concerns Salmon testes DNA. Briefly: Covalent binding affinity to salmon DNA measured after 30 mins by UV based spectroscopic method. The class given is nucleic-acid assay. The following applies: Salmo salar. The gist of the method:
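After 30 min room-temperature incubation with salmon sperm DNA in TE/15% glycerol buffer and 100 kDa ultrafiltration, retained complexes were washed with 30% MeOH (3× 5000g, 10 °C). Ligands were then released with 95% MeOH/1% formic acid for 20 min, refiltered, dried, taken up in MeOH, and analysed by LC-PDA-MS/MS against no-DNA controls.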

Data set [3] relates to Salmon testes DNA. Briefly: Binding affinity to salmon DNA groove measured after 30 mins by UV based spectroscopic method. The format is nucleic-acid assay. The settings on record: Salmo salar. In short, it runs like this: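 Compounds (typically 5–50 μg) in 200 μL water/MeOH were added to 400 μL salmon sperm DNA stock (1 mg/mL in 10 mM Tris, 1 mM EDTA, pH 8.0, 15% glycerol) and incubated 30 min at room temperature. Samples were ultrafiltered (100 kDa, 5000g, 10 °C), and filtrate peak areas (UV 254 nm, LC-PDA-MS/MS) were compared with no-DNA buffer controls.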

Active and inactive are the calls of the source. The rule behind the calls is not given here.

Take `Nc1c2ccccc2nc2ccccc12` [AMINACRINE]: in data set [1], the solubility entry was “Insoluble”.

As a reminder, the GI50 is the concentration at which growth is held to half of that of the control. Usually TGI stands for the concentration at which net growth stops. On to `COc1cc2c(cc1O)[C@@H](Cc1ccc(O)c(Oc3ccc(C[C@@H]4c5cc(OC)c(OC)cc5CCN4C)cc3)c1)N(C)CC2` [DARUISOLINE], for which the GI50 with SJRH30 was 3.7 µM; in the data set on HCC70, 8.8 µM; in the data set on A673, 9.2 µM; with MDA-MB-231 it was 13 µM; in the data set on MDA-MB-453 it was 9 µM; in the data set on HCC1806, 17 µM. In addition, in the data set on HCC1937, the GI50 amounted to 6.9 µM. Also, the TGI with SJRH30 was determined as 6 µM; in the data set with HCC70 it was 13 µM; in the data set on A673, 13 µM; with MDA-MB-231 it was 19 µM; in the data set on MDA-MB-453, 14 µM; in the data set with HCC1806, 27 µM. The TGI in the data set with HCC1937 came out at 11 µM. The CC50 with HCC70 turned out to be 19 µM; in the data set on A673, 19 µM; in the data set with MDA-MB-231 it was 30 µM; with HCC1806 it was 41 µM.

On to `O=NN(CCCl)C(=O)NCCCl` [CARMUSTINE], for which the solubility result in data set [1] was “Insoluble”. The outcome with Salmon testes DNA [2] was Active.

With `NC[C@@H]1O[C@H](O[C@H]2[C@@H](O)[C@H](O[C@@H]3[C@@H](O)[C@H](N)C[C@H](N)[C@H]3O[C@H]3O[C@H](CN)[C@@H](O)[C@H](O)[C@H]3N)O[C@@H]2CO)[C@H](N)[C@@H](O)[C@@H]1O` [FRAMYCETIN], in [1], the solubility result is on record as “Soluble”. The result in the data set on Salmon testes DNA [3] was Active.

With `N[C@@H](Cc1ccc(N(CCCl)CCCl)cc1)C(=O)O` [MELPHALAN], in data set [1], the solubility result is “Insoluble”. In the data set on Salmon testes DNA [2], the result was Active.

Regarding `Cc1c2ccncc2c(C)c2c1[nH]c1ccccc12` [ELLIPTECINE], the solubility result in data set [1] is “Insoluble”.

Turning to `CN(C)CCN(Cc1cccs1)c1ccccn1` [METHAPYRILENE], the solubility result in data set [1] was “Insoluble”.

For `COc1ccc2cc1Oc1ccc(cc1)C[C@H]1c3cc(c(OC)cc3CCN1C)Oc1c(OC)c(OC)cc3c1[C@H](C2)N(C)CC3` [FANCHININ], the GI50 in the data set with SJRH30 was 3 µM; with HCC70 it was 3.4 µM; with A673 it was 4 µM; in the data set on MDA-MB-231, 5 µM; with MDA-MB-453 it was 3.3 µM; in the data set on HCC1806, 5.1 µM. Besides, the GI50 in the data set on HCC1937 was 4.2 µM. The TGI with SJRH30 amounted to 4.3 µM; in the data set with HCC70 it was 5.9 µM; in the data set on A673, 6 µM; in the data set with MDA-MB-231 it was 7.4 µM; with MDA-MB-453, 4.8 µM; in the data set on HCC1806, 8.5 µM. In addition, the TGI in the data set with HCC1937 was found to be 10 µM. In addition, the CC50 in the data set on HCC70 turned out to be 11 µM; in the data set on A673, 8.9 µM; in the data set with MDA-MB-231 it was 12 µM; in the data set with HCC1806, 15 µM.

On to `COc1ccc2cc1Oc1ccc(cc1)C[C@H]1c3c(cc4c(c3Oc3cc5c(cc3OC)CCN(C)[C@@H]5C2)OCO4)CCN1C` [CEPHARANTHINE], for which the GI50 in the data set on SJRH30 was 3.8 µM; in the data set with HCC70 it was 5.8 µM; in the data set with A673 it was 4.5 µM; with MDA-MB-231 it was 5.3 µM; in the data set with MDA-MB-453 it was 5.5 µM; with HCC1806, 7.2 µM. Besides, the 50% growth inhibitory concentration (GI50) with HCC1937 was 6 µM. In addition, the TGI in the data set with SJRH30 is 5.7 µM; in the data set with HCC70, 9.6 µM; with A673, 5.8 µM; in the data set on MDA-MB-231, 7.7 µM; with MDA-MB-453 it was 7.8 µM; with HCC1806, 12 µM. In the data set on HCC1937, the TGI worked out at 14 µM. Also, the CC50 with HCC70 amounted to 17 µM; with A673, 7.5 µM; with MDA-MB-231 it was 12 µM; with HCC1806 it was 19 µM.

These data come from ChEMBL document CHEMBL4828701, “An Integrated Strategy for the Detection, Dereplication, and Identification of DNA-Binding Biomolecules from Complex Natural Product Mixtures” (J Nat Prod, 2021).
